Results published in ChEMBL document CHEMBL1146375, “Synthetic studies on novel benzimidazolopeptides with antimicrobial, cytotoxic and anthelmintic potential” (2007).
Converted amounts (≈) assume the structure as drawn. Residues, ends and D or L forms follow the SMILES beside them. *: point of attachment. X2 = O=C(c1cc(-c2nc3ccc([N+](=O)[O-])cc3[nH]2)ccc1O)*

Test system: Bacillus subtilis
Assay: Antibacterial activity against Bacillus subtilis NCIM 2063 after 18 hrs by disc diffusion method
Format: functional
Details: not given
Method in brief: (§1)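 Modified Kirby-Bauer disc diffusion. Plates inoculated with spore suspension (about 6 × 10⁴ spores mL^-1). Sterile 6 mm paper discs carried test samples at 10 mg mL^-1; ciprofloxacin disc as reference, DMF disc as negative control. Plates held 18 h at 37 °C. Inhibition zone diameters (mm) averaged over triplicate sets.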
With `COC(=O)CNC(=O)[C@H](CC(C)C)NC(=O)[C@@H]1CCCN1C(=O)[C@H](Cc1cnc[nH]1)NC(=O)c1cc(-c2nc3ccc([N+](=O)[O-])cc3[nH]2)ccc1O` (X2-HPLG-OMe) the “inhibition zone (IZ)” value was 14 mm.

Test system: Trichophyton benhamiae
Assay: Antifungal activity against Trichophyton mentagrophytes MUCC 665 after 48 hrs by tube dilution method
Format: functional, Arthroderma benhamiae
Details: not given
Method in brief: (§2)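 Tube dilution MIC as for bacteria (seven concentrations, 200–3.1 […]), with DMSO in place of DMF. Tubes inoculated with fungal culture and incubated 48 h at 37 °C. MIC read from presence or absence of growth.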
`COC(=O)CNC(=O)[C@H](CC(C)C)NC(=O)[C@@H]1CCCN1C(=O)[C@H](Cc1cnc[nH]1)NC(=O)c1cc(-c2nc3ccc([N+](=O)[O-])cc3[nH]2)ccc1O` (X2-HPLG-OMe) showed an MIC of 6 µg/mL (≈ 8.36 µM).

Test system: Candida albicans
Assay: Antifungal activity against Candida albicans MUCC 29 after 48 hrs by tube dilution method
Format: functional
Details: not given
Method in brief: as §2
With `COC(=O)CNC(=O)[C@H](CC(C)C)NC(=O)[C@@H]1CCCN1C(=O)[C@H](Cc1cnc[nH]1)NC(=O)c1cc(-c2nc3ccc([N+](=O)[O-])cc3[nH]2)ccc1O` (X2-HPLG-OMe) the MIC was 6 µg/mL (≈ 8.36 µM).

Test system: not listed separately
Assay: Growth inhibition of DLA cells at 125 ug/mL after 3 hrs
Format: functional
Details: Mus musculus
Method in brief: (§3)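 DLA and EAC cells passaged intraperitoneally in albino mice, harvested after 15–20 days and adjusted to 1 × 10⁶ cells/mL. Dilutions in Dulbecco's medium (500–31.25, some down to 3.91 µg/mL; 5-FU reference) mixed 1:1 with cells and held 3 h at 37 °C. Trypan blue exclusion gave % growth inhibition; CTC50 by graphical extrapolation.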
`COC(=O)CNC(=O)[C@H](CC(C)C)NC(=O)[C@@H]1CCCN1C(=O)[C@H](Cc1cnc[nH]1)NC(=O)c1cc(-c2nc3ccc([N+](=O)[O-])cc3[nH]2)ccc1O` (X2-HPLG-OMe) showed an inhibition at 125 µg/mL of 23.7%.

Test system: not listed separately
Assay: Growth inhibition of EAC cells after 3 hrs
Format: functional
Details: Mus musculus, Ehrlich
Method in brief: as §3
Work on `COC(=O)CNC(=O)[C@H](CC(C)C)NC(=O)[C@@H]1CCCN1C(=O)[C@H](Cc1cnc[nH]1)NC(=O)c1cc(-c2nc3ccc([N+](=O)[O-])cc3[nH]2)ccc1O` (X2-HPLG-OMe) yielded a CC50 greater than 697 µM.

Test system: not listed separately
Assay: Growth inhibition of EAC cells at 62.5 ug/mL after 3 hrs
Format: functional
Details: Mus musculus, Ehrlich
Method in brief: as §3
For `COC(=O)CNC(=O)[C@H](CC(C)C)NC(=O)[C@@H]1CCCN1C(=O)[C@H](Cc1cnc[nH]1)NC(=O)c1cc(-c2nc3ccc([N+](=O)[O-])cc3[nH]2)ccc1O` (X2-HPLG-OMe), the inhibition at 62.5 µg/mL was 7.14%.

Test system: Microsporum audouinii
Assay: Antifungal activity against Microsporum audouinii MUCC 545 after 48 hrs by tube dilution method
Format: functional
Details: not given
Method in brief: as §2
In the case of `COC(=O)CNC(=O)[C@H](CC(C)C)NC(=O)[C@@H]1CCCN1C(=O)[C@H](Cc1cnc[nH]1)NC(=O)c1cc(-c2nc3ccc([N+](=O)[O-])cc3[nH]2)ccc1O` (X2-HPLG-OMe), the MIC is reported as 6 µg/mL (≈ 8.36 µM).

Test system: Pontoscolex corethrurus
Assay: Anthelmintic activity against Pontoscolex corethrurus ICARBC 408 assessed as mean paralyzing time
Format: functional
Details: not given
Method in brief: (§4)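 Earthworms exposed to test suspensions at 2 mg mL^-1 (0.2% w/v), made by triturating compound with Tween 80 (0.5%) and distilled water, then mechanically stirred 30 min. Mebendazole suspension prepared alike as reference. Paralysis and death times recorded; death confirmed by no movement in 50 °C water. Means from triplicate sets.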
`COC(=O)CNC(=O)[C@H](CC(C)C)NC(=O)[C@@H]1CCCN1C(=O)[C@H](Cc1cnc[nH]1)NC(=O)c1cc(-c2nc3ccc([N+](=O)[O-])cc3[nH]2)ccc1O` (X2-HPLG-OMe) gave a Time of 13.76 min.

Test system: not listed separately
Assay: Growth inhibition of EAC cells at 500 ug/mL after 3 hrs
Format: functional
Details: Mus musculus, Ehrlich
Method in brief: as §3
In the case of `COC(=O)CNC(=O)[C@H](CC(C)C)NC(=O)[C@@H]1CCCN1C(=O)[C@H](Cc1cnc[nH]1)NC(=O)c1cc(-c2nc3ccc([N+](=O)[O-])cc3[nH]2)ccc1O` (X2-HPLG-OMe), the inhibition at 500 µg/mL is reported as 28.7%.

Test system: not listed separately
Assay: Anthelmintic activity against Megascoplex konkanensis ICARBC 211 assessed as mean paralyzing time
Format: functional
Details: not given
Method in brief: as §4
With `COC(=O)CNC(=O)[C@H](CC(C)C)NC(=O)[C@@H]1CCCN1C(=O)[C@H](Cc1cnc[nH]1)NC(=O)c1cc(-c2nc3ccc([N+](=O)[O-])cc3[nH]2)ccc1O` (X2-HPLG-OMe) the TIME was 0.188 h.

Test system: Pseudomonas aeruginosa
Assay: Antibacterial activity against Pseudomonas aeruginosa NCIM 2034 after 18 hrs by disc diffusion method
Format: functional
Details: not given
Method in brief: as §1
In the case of `COC(=O)CNC(=O)[C@H](CC(C)C)NC(=O)[C@@H]1CCCN1C(=O)[C@H](Cc1cnc[nH]1)NC(=O)c1cc(-c2nc3ccc([N+](=O)[O-])cc3[nH]2)ccc1O` (X2-HPLG-OMe), the “inhibition zone (IZ)” value is reported as 24 mm.

Test system: Eudrilus
Assay: Anthelmintic activity against Eudrilus sp. assessed as mean paralyzing time
Format: functional
Details: not given
Method in brief: as §4
Compound `COC(=O)CNC(=O)[C@H](CC(C)C)NC(=O)[C@@H]1CCCN1C(=O)[C@H](Cc1cnc[nH]1)NC(=O)c1cc(-c2nc3ccc([N+](=O)[O-])cc3[nH]2)ccc1O` (X2-HPLG-OMe) has a Time of 11.23 min.

Test system: Candida albicans
Assay: Antifungal activity against Candida albicans MUCC 29 after 48 hrs by disc diffusion method
Format: functional
Details: not given
Method in brief: (§5)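 Agar well diffusion on plates inoculated with spore suspension in normal saline from cultures on Sabouraud's broth. Wells punched and loaded with test samples or griseofulvin at 10 mg mL^-1, with DMSO as negative control. Incubated 48 h at 37 °C.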
For `COC(=O)CNC(=O)[C@H](CC(C)C)NC(=O)[C@@H]1CCCN1C(=O)[C@H](Cc1cnc[nH]1)NC(=O)c1cc(-c2nc3ccc([N+](=O)[O-])cc3[nH]2)ccc1O` (X2-HPLG-OMe), the “inhibition zone (IZ)” value was 20 mm.

Test system: not listed separately
Assay: Growth inhibition of EAC cells at 250 ug/mL after 3 hrs
Format: functional
Details: Mus musculus, Ehrlich
Method in brief: as §3
`COC(=O)CNC(=O)[C@H](CC(C)C)NC(=O)[C@@H]1CCCN1C(=O)[C@H](Cc1cnc[nH]1)NC(=O)c1cc(-c2nc3ccc([N+](=O)[O-])cc3[nH]2)ccc1O` (X2-HPLG-OMe) gave an inhibition at 250 µg/mL of 21.4%.

Test system: not listed separately
Assay: Growth inhibition of DLA cells at 62.5 ug/mL after 3 hrs
Format: functional
Details: Mus musculus
Method in brief: as §3
`COC(=O)CNC(=O)[C@H](CC(C)C)NC(=O)[C@@H]1CCCN1C(=O)[C@H](Cc1cnc[nH]1)NC(=O)c1cc(-c2nc3ccc([N+](=O)[O-])cc3[nH]2)ccc1O` (X2-HPLG-OMe) gave an inhibition at 62.5 µg/mL of 15.8%.

Test system: Trichophyton benhamiae
Assay: Antifungal activity against Trichophyton mentagrophytes MUCC 665 after 48 hrs by disc diffusion method
Format: functional, Arthroderma benhamiae
Details: not given
Method in brief: as §5
For `COC(=O)CNC(=O)[C@H](CC(C)C)NC(=O)[C@@H]1CCCN1C(=O)[C@H](Cc1cnc[nH]1)NC(=O)c1cc(-c2nc3ccc([N+](=O)[O-])cc3[nH]2)ccc1O` (X2-HPLG-OMe), the “inhibition zone (IZ)” value was 15 mm.
